Laboratory results reported in ChEMBL document CHEMBL1139032, “Design and modular parallel synthesis of a MCR derived alpha-helix mimetic protein-protein interaction inhibitor scaffold” (Bioorg Med Chem Lett, 2006).
Calls of active or inactive are those of the source. The calls are words filed in the database; no cut-off is given here.

Assays:
[1] = target: Bcl-2-like protein 1 (Homo sapiens) (UniProt Q07817); test: Inhibition of BclXL by FP assay
Procedure, shortened: (§1)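 Run in 20 mM potassium phosphate pH 7.4 with 1 mM EDTA, 50 mM NaCl and 0.05% Pluronic F-68, at 10% final DMSO. Polarization read at ex 485/em 535 nm after 2 h at room temperature.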

[2] = target: Apoptosis regulator Bcl-2 (Homo sapiens) (UniProt P10415); test: Inhibition of Bcl2 by FP assay; procedure, shortened: as §1
Bcl-2-like protein 2 = target: T1, Bcl-2-like protein 2 (Homo sapiens, UniProt Q92843); test: Inhibition of Bclw by FP assay; procedure, shortened: as §1
T1 sequence (Q92843 whole entry): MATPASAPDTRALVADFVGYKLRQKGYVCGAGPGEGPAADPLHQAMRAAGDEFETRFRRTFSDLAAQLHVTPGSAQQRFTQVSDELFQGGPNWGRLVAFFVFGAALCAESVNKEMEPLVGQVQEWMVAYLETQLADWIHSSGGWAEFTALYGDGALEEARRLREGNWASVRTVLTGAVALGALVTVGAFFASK

HL-60 = test: Antiproliferative activity against HL60 cells by WST-1 assay; settings: Homo sapiens

Sequence of Bcl-2-like protein 1 (Homo sapiens) (Q07817 whole entry): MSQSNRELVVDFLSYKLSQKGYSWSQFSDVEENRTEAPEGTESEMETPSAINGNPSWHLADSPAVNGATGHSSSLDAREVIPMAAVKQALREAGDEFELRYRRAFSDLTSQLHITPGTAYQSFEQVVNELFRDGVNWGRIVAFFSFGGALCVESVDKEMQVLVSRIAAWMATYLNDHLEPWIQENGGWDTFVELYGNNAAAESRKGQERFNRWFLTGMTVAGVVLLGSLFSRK
Sequence of Apoptosis regulator Bcl-2 (Homo sapiens) (P10415 whole entry): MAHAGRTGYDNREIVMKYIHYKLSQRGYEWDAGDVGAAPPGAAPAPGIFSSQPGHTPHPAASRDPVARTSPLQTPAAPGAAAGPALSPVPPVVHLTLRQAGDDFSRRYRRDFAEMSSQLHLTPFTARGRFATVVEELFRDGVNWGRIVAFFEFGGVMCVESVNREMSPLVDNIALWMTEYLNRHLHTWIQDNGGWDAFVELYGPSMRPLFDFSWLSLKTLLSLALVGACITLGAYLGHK

Row | Activity [1] | Activity [2] | IC50 (Bcl-2-like protein 2) [µM] | GI50 (HL-60) [µM] | SMILES
1 | inactive | inactive | 14 | 12.5 | CCCc1c(-c2ccccc2Oc2ccccc2)ncn1Cc1ccccc1OC
2 | inactive | inactive | 26.9 | 13 | CCCCc1c(-c2ccccc2OC)ncn1Cc1cccc(-c2ccccc2)c1
3 | inactive | inactive | 8.09 | 9.43 | CCCCc1c(-c2ccccc2Oc2ccccc2)ncn1CCc1ccccc1OC
